Bioassay records: PubChem BioAssay, Sanford-Burnham Center for Chemical Genomics
hIAP act – human IAP activation. P09923. purified human IAP, CDP-Star luminescence, 30 min; hits give high values; 1 = vehicle-only enzyme, 0 = enzyme-free background. activation factor at 10 µM. 330,000 tested, 0.16% active. AID 2524;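 active = activation factor of the enzyme at least 2-fold when tested at 20 µM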
Target sequence (P09923 whole entry, looked up): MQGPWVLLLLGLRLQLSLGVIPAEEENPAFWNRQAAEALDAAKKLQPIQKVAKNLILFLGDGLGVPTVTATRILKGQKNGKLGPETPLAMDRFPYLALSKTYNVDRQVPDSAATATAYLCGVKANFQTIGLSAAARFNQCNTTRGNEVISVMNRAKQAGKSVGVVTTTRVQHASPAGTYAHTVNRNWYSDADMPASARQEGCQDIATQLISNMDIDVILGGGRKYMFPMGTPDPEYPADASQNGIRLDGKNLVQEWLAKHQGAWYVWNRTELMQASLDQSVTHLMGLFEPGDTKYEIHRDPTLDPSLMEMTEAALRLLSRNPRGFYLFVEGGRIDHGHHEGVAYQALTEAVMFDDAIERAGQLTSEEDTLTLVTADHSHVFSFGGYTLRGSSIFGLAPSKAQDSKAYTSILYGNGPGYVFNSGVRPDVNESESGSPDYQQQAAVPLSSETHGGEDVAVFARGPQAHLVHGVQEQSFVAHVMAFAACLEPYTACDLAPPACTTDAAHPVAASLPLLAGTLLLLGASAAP
mIAP block – blocks mouse intestinal alkaline phosphatase | inhibition, % at 10 µM | 330,000 tested, 0.2% active | purified mouse IAP, CDP-Star luminescence, 30 min | AID 2806;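 active = inhibition of at least 40% at 10 µM in the primary screen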
bIAP activator – intestinal alkaline phosphatase (bovine) activation; purified bovine IAP, CDP-star luminescence, 30 min; hits give high values; fold of DMSO-control signal, blank-subtracted; activation factor at 20 µM; 200,000 tested, 0.17% active;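 active = activation factor of 2 or more at 20 µM, a signal rise over negative controls twice the positive control's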
bIAP inhibitor – intestinal alkaline phosphatase (bovine) inhibition; purified bovine IAP, CDP-star luminescence, 30 min; inhibition, % at 20 µM; 190,000 tested, under 10 active;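 active = over 50% inhibition of intestinal alkaline phosphatase at 20 µM in the single-dose screen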
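Assay system: bovine IAP enzyme; medium: DEA buffer 100 mM, pH 9.8, with MgCl2 1.0 mM, ZnCl2 0.02 mM; doses: 20 µM single dose; incubation: enzyme reaction for 30 min at room temperature; detection: CDP-star luminescence signal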
mIAP activ – mouse IAP activation; muIAP, CDP-Star luminescence, 30 min; hits give high values; 1 = vehicle-only enzyme signal, 0 = enzyme-free wells; activation factor at 10 µM; 330,000 tested, 0.24% active; AID 2805;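 active = activation factor of at least 2 at 20 µM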
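Assay system: mouse IAP enzyme; reagent: chemiluminescent substrate CDP-Star; dosing: test compounds delivered from DMSO solution; schedule: 30 min at room temperature; measured by: luminescence from enzymatic CDP-Star hydrolysis; controls: DMSO-only wells and no-enzyme negative control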
hIAP inh – human IAP inhibition; inhibition, % at 10 µM; AID 2544; purified IAP, CDP-Star luminescence, 30 min; 330,000 tested, 0.12% active;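 active = inhibition reaching a set limit with compound at 10 µM in the primary screen, cut at about 35% in these data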
mIAP inh conf – mouse IAP inhibition confirmation; shares compounds with mIAP block; purified mouse IAP, CDP-Star luminescence, 30 min; inhibition, % at 10 µM; 11,000 tested, 4.7% active;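 active = inhibition of at least 40% at 10 µM in either of the two replicates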
Large screens that a line does not name were inactive (follow-up assays come after a bar, where shown). Sampled rows, rich in hits. Any-hit rate of the full collection: about 0.77%.

O=C1N=c2ccccc2=C1c1sc(=S)n(NC(=O)c2ccccc2)c1O	mIAP block 63.6 (no result: bIAP activator, bIAP inhibitor) | mIAP inh conf 64.4
COc1ccccc1N1C(=O)C2C(C(=O)c3ccccc3)=NN(c3ccccc3OC)C2C1=O (configuration not stated)	none (no result: bIAP activator, bIAP inhibitor)
COc1ccc(C2CC(c3ccccc3Br)=NN2c2ccc(S(N)(=O)=O)cc2)cc1 (configuration not stated)	none (no result: hIAP act, bIAP activator, bIAP inhibitor, hIAP inh)
CCc1cc(Cn2nc(-c3ccccc3)cc2C(=O)NCc2cccc(Br)c2)on1	mIAP activ 6.6 (no result: bIAP activator, bIAP inhibitor) | mIAP inh conf inactive
C[n+]1ccn(CC(=O)c2ccc(Br)cc2)c1	none
O=C(Nc1ccccc1-c1ccccc1)NC1CC2CCCC(C1)N2Cc1ccc(F)cc1 (configuration not stated)	bIAP activator 5.8, mIAP activ 5 | mIAP inh conf inactive
O=C(Nc1cc(C(F)(F)F)ccc1-n1cncn1)c1ccc([N+](=O)[O-])o1	none (no result: bIAP activator, bIAP inhibitor)
CC/C(=N/O)C(=O)c1ccc(Br)cc1	none
OCc1nc2ccccc2n1CCCCOc1ccccc1	none (no result: bIAP activator, bIAP inhibitor)
COc1cccc(C(C)NC(=O)Nc2cccc(C(F)(F)F)c2)c1 (configuration not stated)	mIAP activ 5.3 | mIAP inh conf inactive
Cc1ccc(N2C(=O)CSCC2=O)cc1	none
Cn1c(=O)c2c(nc(NC3CCCCC3)n2CC(=O)C23CC4CC(CC(C4)C2)C3)n(C)c1=O	mIAP activ 2 | mIAP inh conf inactive
Cc1cc(C)n(-c2nc(NCCN(C)C)c3c4c(sc3n2)COC(C)(C)C4)n1	none (no result: bIAP activator, bIAP inhibitor)
Oc1cc2c(cc1O)[C@H]1c3ccc(O)c(O)c3OC[C@@]1(O)C2	mIAP block 60 (no result: bIAP activator, bIAP inhibitor) | mIAP inh conf 53
COc1ccc(CNC(=O)Nc2cccc(C(F)(F)F)c2)cc1OC	mIAP activ 2.2 | mIAP inh conf inactive
Cc1ccc(-c2cc(C(=O)N/N=C/c3cccnc3)n[nH]2)o1	none
C#CCOCCOCCOCCNc1nc(N2CCN(C(=O)CCCCCCCCCCNC(=O)[C@H](CCCCN)n3cc(CCCC(=O)O)nn3)CC2)nc(N2CCN(C(=O)CCCCCCCCCCNC(=O)[C@H](CCCN=C(N)N)n3cc(C[C@@H](C)CC)nn3)CC2)n1	mIAP activ 2.24 (no result: bIAP activator, bIAP inhibitor) | mIAP inh conf inactive
Cc1cc(C)n(C(C)CC(=O)Nc2ccc(-c3ccno3)cc2)n1 (configuration not stated)	none (no result: bIAP activator, bIAP inhibitor)
CCSc1nnc(NC(=O)CSc2sc3c(O)cc(=O)[nH]c3c2C#N)s1	none (no result: bIAP activator, bIAP inhibitor)
COC(=O)/C(C#N)=C/c1ccc(-c2ccc(S(N)(=O)=O)cc2)o1	mIAP block 64 (no result: bIAP activator, bIAP inhibitor) | mIAP inh conf 79
Cc1nc(NC(=O)CSc2nccn2C)sc1C(=O)N(C)C	none (no result: bIAP activator, bIAP inhibitor)
CCC1CN(C(=O)N2CCC(C(=O)NCc3cc(OC)c(OC)c(OC)c3)CC2)c2ccccc2O1 (configuration not stated)	none (no result: bIAP activator, bIAP inhibitor)
S=C(NCc1ccncc1)Nc1cccc(Cl)c1	none
COc1cccc(NC(=O)Nc2ccc(C(C)(C)C)cc2)c1	mIAP activ 4.4 | mIAP inh conf inactive
Cc1cc(NS(=O)(=O)c2ccc(Nc3nc(-c4sc(N)nc4C)cs3)cc2)no1	mIAP block 44 | mIAP inh conf 59
O=C(Nc1cccc([N+](=O)[O-])c1)C1COc2ccccc2O1 (configuration not stated)	none (no result: bIAP activator, bIAP inhibitor)
CC(C)(C)NC(=O)c1ccc2c(c1)C1C3CCC(C3)C1C(c1ccccc1)N2 (configuration not stated)	none
CC(/C=N/n1c(-c2ccco2)n[nH]c1=S)=C\c1ccco1	mIAP block 50 | mIAP inh conf 52
Cc1cccc(NC(=S)NC2CC3CCCC(C2)N3CC(C)C)c1 (configuration not stated)	mIAP activ 2.5 | mIAP inh conf inactive
CN(C)c1ccc(NC(=O)CSc2nnc(-c3ccco3)c(-c3ccco3)n2)cc1	mIAP block 49 (no result: bIAP activator, bIAP inhibitor) | mIAP inh conf 60
COc1ccc(OC)c(NC(=S)NCc2ccccc2OC)c1	none
Cc1cc(C)cc(NC(=S)NC2CC3CCCC(C2)N3CC(C)C)c1 (configuration not stated)	none
COc1cccc(CN2CC(C(=O)NCCn3ccc(C)n3)CCC2=O)c1 (configuration not stated)	none (no result: bIAP activator, bIAP inhibitor)
O=C(O)c1cc(NS(=O)(=O)c2ccc(F)cc2)cc(NS(=O)(=O)c2ccc(F)cc2)c1	none (no result: bIAP activator, bIAP inhibitor)
CCCCNC(=O)c1cc2cc(CC)ccc2[nH]1	none (no result: bIAP activator, bIAP inhibitor)
O=C(CSc1nnc(-c2ccco2)c(-c2ccco2)n1)Nc1ccccc1	mIAP block 45 | mIAP inh conf 54
Cn1nc(C(=O)NC2CCCCC2)c2ccccc2c1=O	none
O=C1SC(SCc2ccccc2)=N/C1=C\c1ccco1	none
CCc1cc(Cn2nc(-c3ccccc3)cc2C(=O)NCc2cccc(C(F)(F)F)c2)on1	mIAP activ 3.4 (no result: bIAP activator, bIAP inhibitor) | mIAP inh conf inactive
CNC[C@H]1Oc2ccc(NC(=O)Nc3ccc(OC)cc3)cc2C(=O)N([C@@H](C)CO)C[C@H]1C	mIAP activ 3 (no result: bIAP activator, bIAP inhibitor) | mIAP inh conf inactive
O=C(c1ccc(OC2CCN(CCCc3ccccc3)CC2)cc1)N1CCCC1	none (no result: bIAP activator, bIAP inhibitor)
Cc1ccc(-c2csc(N)n2)s1	mIAP block 68 | mIAP inh conf 78
C#CCOCCOCCOCCNc1nc(N2CCN(C(=O)CCCCCCCCCCNC(=O)[C@H]([C@@H](C)CC)n3cc(CCCCN=C(N)N)nn3)CC2)nc(N2CCN(C(=O)CCCCCCCCCCNC(=O)[C@H](CCCCN)n3cc(C[C@@H](C)CC)nn3)CC2)n1	mIAP activ 3.96 (no result: bIAP activator, bIAP inhibitor) | mIAP inh conf inactive
C#CCOCCOCCOCCNc1nc(N2CCN(C(=O)CCCCCCCCCCNC(=O)[C@H](CCCCN)n3cc(CCO)nn3)CC2)nc(N2CCN(C(=O)CCCCCCCCCCNC(=O)[C@H](CCCN=C(N)N)n3cc(C[C@@H](C)CC)nn3)CC2)n1	mIAP activ 2.62 (no result: bIAP activator, bIAP inhibitor) | mIAP inh conf inactive
Cc1ccc(S(=O)(=O)NCC(=O)N/N=C/c2ccc(Cl)cc2Cl)cc1	none
COC(=O)/C=c1/s/c(=C(/C#N)C(=O)N2CCCCC2)n(-c2ccccc2)c1=O	none
C#CCOCCOCCOCCNc1nc(N2CCN(C(=O)CCCCCCCCCCNC(=O)Cn3cc(CCCCCN)nn3)CC2)nc(N2CCN(C(=O)CCCCCCCCCCNC(=O)[C@H]([C@@H](C)CC)n3cc(CCCCCN)nn3)CC2)n1	mIAP activ 4.1 (no result: bIAP activator, bIAP inhibitor) | mIAP inh conf inactive
O=c1cc(-c2ccc(O)cc2)oc2c(O)c(O)c(O)c(O)c12	mIAP block 66.2 (no result: bIAP activator, bIAP inhibitor) | mIAP inh conf 66.7
Oc1c(C=C2N=c3ccccc3=N2)sc(=S)n1-c1ccc(F)cc1	none | mIAP inh conf 38
COc1ccc(NS(=O)(=O)c2ccc3c(c2)N(C(C)=O)CCO3)cc1	none (no result: bIAP activator, bIAP inhibitor)
O=C(Nc1ccon1)Nc1ccccc1C(F)(F)F	none (no result: bIAP activator, bIAP inhibitor)
Cc1cc2nc(C)n(CCCNC(=O)Nc3cccc4ccccc34)c2cc1C	bIAP activator 2.7, mIAP activ 2.6 | mIAP inh conf inactive
CC(N=Cc1cccc(O)c1O)c1ccccc1 (configuration not stated)	mIAP block 60 | mIAP inh conf 67
Cc1ccc2[nH]c(=O)c(C(c3nnnn3C3CCCC3)N3CCCc4ccccc43)cc2c1 (configuration not stated)	mIAP block 56.7 | mIAP inh conf 59.9
CCOC(=O)c1sc(NC(=O)Nc2ccccc2)cc1C	none
CCC(=O)Nc1cccc(NC(=S)NC(=O)c2ccccc2C)c1	none
Cc1nn(Cc2c(Cl)cccc2Cl)c(C)c1NC(=O)c1cn(-c2ccccc2)nc1-c1ccccc1	mIAP activ 2.5 | mIAP inh conf inactive
NNC(=O)c1oc2nc(-c3ccco3)cc(-c3ccco3)c2c1N	mIAP block 62 (no result: bIAP activator, bIAP inhibitor) | mIAP inh conf 72
